Shown are actives, neighbours in structure and some others; about 2.2% of the full set was active somewhere.
Ecoli rRNA inh = reduced GFP signal of wild-type E. coli, primary screen, bacterial rRNA inhibitor project, GFP/RFP fluorescence, OD600, single point; 350,000 compounds, 1.6% hits; GFP signal change (wild-type ribosome), % (no concentration beside the values); E. coli WT GFP vs humanized-ribosome RFP mutants, 24 h; active compounds read low; DMSO median 0, no signal -100;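 active = significant combined selectivity score with lowered wild-type GFP, culture density cut under 30%, mutant RFP and density less affected; inactive = any of these conditions unmet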
SUMO Mot1 rescue = yeast Mot1-301 growth rescue at high temperature, primary screen, SUMOylation pathway inhibitor project, S. cerevisiae, ATP luminescence, 38.5C. growth rescue, % at 18.8 µM. 320,000 compounds, 1% hits. AID 2716, 2010. S. cerevisiae Mot1-301 growth rescue; percent above DMSO median, 100 means doubled;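 active = every valid replicate shows activation above 250% relative to neutral control wells; inactive = the rest, any valid replicate at or below 250%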
CR mimetic SO = reduction of superoxide in aged yeast, primary screen, HTS | 330,000 compounds, 0.18% hits | superoxide response (% of plate mean), % at 10 µM | S. cerevisiae aged cells, superoxide DHE fluorescence; active compounds read low;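 active = superoxide response under a set limit, about three screen SD below normal, cut at about 65% in these data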;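 also: yeast aged for seven days with compound at 30 °C before DHE staining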
PglD DTNB = C. jejuni PglD acetyltransferase inhibitors, primary screen, biochemical, DTNB colorimetric, single point; AID 602405, 2012; inhibition, % at 12.5 µM; UDP-N-acetylbacillosamine N-acetyltransferase PglD (Campylobacter jejuni); purified PglD enzyme, DTNB colorimetric CoA detection; 360,000 compounds, 0.098% hits; in the data active = inhibition above about 16%, passing the limit was not always enough; inconclusive = no clear call, values can overlap the other calls
Cneo AK release = Cryptococcus neoformans cell lysis inducers, primary screen, AK release luminescence, single concentration | C. neoformans lysis, adenylate kinase release luminescence, 4 h; normalised: neutral wells 0, clomiphene wells 100 | lysis activity, % at 15 µM | AID 651654, 2012 | 360,000 compounds, 0.2% hits;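 active = mean lysis activity across replicates of at least 80%, whatever share of replicates individually reach that level; inactive = mean lysis activity below 80%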
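Test system: log-phase Cryptococcus neoformans yeast cells. Input: 5 × 10^6 yeast cells/mL. Medium: fresh YPD growth medium. Doses: single dose. Incubation: static 4 h at 37 °C with compound, 1 h detection. Measured by: luminescent adenylate kinase detection reagent. Read-out: signal increase indicating cell lysis. Benchmarks: Clomiphene.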
AID977621 = growth inhibition of wild-type GFP E. coli, dose response, H69 mutant RFP, cherry-pick | activity change, negative = inhibition at 50 µM | shares compounds with Ecoli rRNA inh | E. coli wild-type GFP strain growth, fluorescence, 24 h | 1,900 tested, under 10 active;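 active = Wild-type ribosome reporter drop at least double the humanized mutant ribosome reporter drop, growth loss under a set limit; inconclusive = no clear call, values can overlap the other calls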;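 also: wild-type GFP and H69 mutant RFP strains grown together 50/50 in each well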
AID977628 = E. coli growth inhibition, wild-type GFP versus h24 humanized RFP strain, dose response, h24 mutant RFP vs wild-type GFP, cherry-pick; shares compounds with Ecoli rRNA inh; E. coli WT GFP strain growth, fluorescence, 24 h; activity change, negative = inhibition at 50 µM; 1,900 tested, under 10 active; AID 977628, 2014;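 active = compound lowering the normal-ribosome reporter at least twice as much as the humanized-ribosome reporter, growth loss under a set limit; inconclusive = no clear call, values can overlap the other calls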;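 also: wild-type GFP and h24 humanized RFP strains co-cultured 1 to 1 per well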
Hits are given with their value; 0 = inactive; ? = inconclusive; - = not tested or not shown.

SMILES | Ecoli rRNA inh | SUMO Mot1 rescue | CR mimetic SO | PglD DTNB | Cneo AK release | AID977621 | AID977628
CN(C)C(=O)c1cccc(-c2ccc(C3[C@H]4CNC[C@@H]3N4Cc3cccnc3)cc2)c1 (stereo not given in full) | 0 | - | - | - | - | - | -
C[C@H](NC(=O)C[C@@H]1C[C@H]2c3cc(NC(=O)NC4CCCCC4)ccc3O[C@H]2[C@H](CO)O1)c1ccccc1 | 0 | - | - | 0 | 0 | - | -
CCCNC(=O)N1CC2(C1)CN(C(=O)COC)[C@H](CO)c1c2c2ccc(OC)cc2n1C | 0 | - | - | - | - | - | -
O=C(Nc1ccc(C(=O)c2ccccc2)cc1)c1ccccc1 | -22 | 0 | 0 | 0 | 0 | 0 | -
CNC[C@H]1OCCCC[C@@H](C)Oc2ccc(NS(=O)(=O)c3ccc(C)cc3)cc2C(=O)N([C@@H](C)CO)C[C@@H]1C | 0 | - | - | - | - | - | -
CN(C(=O)c1cccc(NC(=O)Cc2cccc(NC(=O)C3CCN(C(=O)CCc4ccccc4)CC3)c2)c1)C1CC1 | -38 | - | - | 0 | 0 | - | ?
O=C(CSc1nc2ccccc2[nH]1)Nc1ccccc1F | -26 | 0 | 0 | 0 | 0 | - | ?
O=C(COC(=O)c1cccc(F)c1)Nc1cccc(S(=O)(=O)N2CCOCC2)c1 | 0 | - | - | 0 | 0 | - | -
CCOc1ccc(OCc2ccc(C(=O)N3CCCC3)o2)cc1 | -16.8 | 0 | 0 | 0 | 0 | 0 | 0
CCn1c(CNC(=O)c2ccccc2F)cc2cc(C)ccc21 | -20 | 0 | 0 | 0 | 0 | ? | -
O=C(Nc1ccncc1)c1ccc(S(=O)(=O)Nc2ccccc2)cc1 | -23 | - | 0 | - | - | 0 | ?
CCc1ccn2cc(-c3ccc4c(c3)OCO4)nc2c1 | -26.2 | 0 | 0 | 0 | 0 | 0 | -
Cc1sc(NC(=O)CN2CCOCC2)nc1-c1ccc2c(c1)CCN2S(=O)(=O)c1ccccc1 | -21 | 0 | 0 | 0 | 0 | 0 | -
CCCCNC(=O)c1c(N)[nH]c(C(=O)c2ccccc2)c1-c1ccccn1 | -27 | - | - | - | - | 0 | 0
CCCNC(=O)N1CC(=O)N2[C@H](C1)[C@@H](c1ccc(-c3cccc(C)c3)cc1)[C@@H]2CO | 0 | - | - | - | - | - | -
CCCC(=O)Nc1nnc(/C=C/c2ccc(OC)cc2)s1 | 0 | 0 | 0 | - | - | - | -
COc1ccc(C2c3c(ncn(CCCO)c3=N)Oc3ccc4ccccc4c32)cc1OC (stereo not given) | 0 | 0 | 0 | 0 | 0 | - | -
COC(=O)C[C@@H]1CC[C@H]2[C@@H](COc3ccc(NC(=O)c4ccccc4OC)cc3C(=O)N2C)O1 | 0 | - | - | 0 | 0 | - | -
CNC[C@@H]1Oc2cc(-c3cccc(C(=O)N(C)C)c3)ccc2S(=O)(=O)N([C@@H](C)CO)C[C@H]1C | 0 | - | - | 0 | 0 | - | -
COc1ccc2nc(NC(C)=O)sc2c1 | - | 0 | 0 | 0 | 0 | - | -
COc1ccc(S(=O)(=O)Nc2ccc3c(c2)CC(=O)N([C@@H](C)CO)C[C@H](C)[C@@H](CN(C)C(=O)NC(C)C)O3)cc1 | 0 | - | - | 0 | 0 | - | -
Cc1c(/C=N/NC(=O)C(C)(C)Oc2ccc(Cl)cc2)cnn1C | - | 0 | 0 | 0 | 0 | - | -
COc1ccc(CNC(=O)c2cc3c(s2)CN(Cc2ccccc2)C3)cc1 | -22 | 0 | 0 | - | - | 0 | -
O=C(CN1CCN(c2ccccn2)CC1)Nc1cccc(S(=O)(=O)N2CCOCC2)c1 | 0 | 0 | 0 | 0 | 0 | - | -
O=C(CN(c1ccc(F)cc1)S(=O)(=O)c1ccccc1)Nc1ccccc1C(=O)O | -26.6 | 0 | 0 | - | - | 0 | -
SMILES | Ecoli rRNA inh | SUMO Mot1 rescue | CR mimetic SO | PglD DTNB | Cneo AK release | AID977621 | AID977628
CCCCn1c(=O)[nH]c(=O)c2c1nc(-c1ccccc1F)n2Cc1ccccc1 | -26 | - | 0 | - | - | 0 | ?
CS(=O)(=O)Nc1ccc2c(c1)[C@H]1C[C@H](CC(=O)NC3CCCCC3)O[C@@H](CO)[C@H]1O2 | 0 | - | - | 0 | 0 | - | -
COc1cc2c(cc1O)C=[N+](Cc1cccc(OC(F)(F)F)c1)CC2 | - | - | - | 0 | 0 | - | -
COc1ccc(NC(=O)CN2CCN(c3ccccc3Cl)CC2)cc1 | - | 0 | 0 | 0 | 0 | - | -
O=C(O)CCn1c(SCc2cccc3ccccc23)nc2ccccc21 | -16 | 0 | 0 | 0 | 0 | 0 | ?
CCC(C)C(=O)Nc1nc2ccc(OC)cc2s1 (stereo not given) | -21.5 | 0 | 0 | 0 | 0 | 0 | -
Nc1[nH]c(C(=O)c2ccccc2)c(-c2ccc(Cl)cc2)c1C(=O)NCCc1c[nH]c2ccccc12 | -19 | - | - | - | - | 0 | -
Cc1noc(C)c1S(=O)(=O)Nc1ccc2c(c1)C(=O)N([C@H](C)CO)C[C@@H](C)[C@H](CN(C)Cc1ccc(Cl)c(Cl)c1)OCCCC[C@@H](C)O2 | 0 | - | - | 0 | 0 | - | -
CCNC(=S)N1CCN(c2ccccc2OCC)CC1 | - | 0 | 0 | - | - | - | -
C[C@@H]1CCCCO[C@@H](CN(C)C(=O)CCCN(C)C)[C@H](C)CN([C@H](C)CO)C(=O)c2cc(NC(=O)Nc3cccc4ccccc34)ccc2O1 | 0 | - | - | 0 | 0 | 0 | ?
COc1ccc(-c2nc(NC(C)=O)sc2-c2ccccc2)cc1 | -18 | 0 | 0 | - | - | 0 | -
CCCNC(=O)c1noc2c1CCc1cc(OC)ccc1-2 | -28 | 0 | 0 | 0 | 0 | ? | -
Cc1ccc(NC(=O)c2ccccc2F)c(NC(=O)c2ccccc2F)c1 | -20 | 0 | 0 | 0 | 0 | 0 | 0
O=C(NCc1cccs1)c1ccc(Cl)c(S(=O)(=O)N2CCCC2)c1 | -19 | - | 0 | - | - | - | 0
NC(=O)c1ccccc1OCCOc1ccc(Br)cc1 | -26 | 0 | 0 | - | 0 | 0 | 0
CCc1ccc2nc(SCC(=O)Nc3ccccc3N3CCOCC3)c(C#N)cc2c1 | -30 | 0 | 0 | - | - | 0 | 0
COC(=O)c1ccc2nc(-c3ccccc3)c(Cc3cccc(F)c3)n2c1 | 0 | - | - | - | - | - | -
O=C(O)C[C@H]1C[C@@H]2c3cc(NC(=O)Nc4ccccc4F)ccc3O[C@@H]2[C@H](CO)O1 | 0 | - | - | 0 | 0 | - | -
O=C(c1cccc2ccccc12)C1CCCN(C(=O)CCc2cnccn2)C1 (stereo not given) | -21.1 | 0 | 0 | 0 | 0 | 0 | 0
COc1cc(C2CC(=O)Oc3cc(C)cc(C)c32)cc(OC)c1OC (stereo not given) | -22 | - | 0 | 0 | 0 | - | 0
COc1ccc(CNS(=O)(=O)c2ccc3c(c2)N(C(C)=O)CC(C)S3)cc1 (stereo not given) | 0 | 0 | 0 | 0 | 0 | - | -
CCOc1ccccc1N(CC(=O)OC)S(=O)(=O)c1ccccc1 | - | 0 | 0 | 0 | 0 | - | -
CN(Cc1ccc([N+](=O)[O-])cc1)c1ccccc1 | -26 | - | - | 0 | 0 | 0 | 0
COc1ccc(/C=C/c2nc3ccccc3n2Cc2ccccc2OC)cc1 | -26 | 323 | 0 | - | - | 0 | 0
O=C(CN1C(=O)C2CC=C(Cl)CC2C1=O)Nc1ccc(C(=O)O)cc1 (stereo not given) | - | 0 | 0 | 0 | 0 | - | -
O=[N+]([O-])c1cccc(COc2ccc(CN3CCOCC3)cc2)c1 | -17 | - | - | 0 | 0 | 0 | 0
